PubChem BioAssay AID624020 (Broad Institute, 2012)
Calls of active or inactive are those of the source.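 Rule for the calls: active = fitted curve reaching 35% inhibition at both 405 and 600 nm absorbance, in duplicate, within twice the top valid dose; inactive = the rest, including signal rising instead of falling.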

system: not listed separately; test: bacterial growth inhibition with EDDHA chelator – absorbance 405 nm, dry powder, set 3, pyoverdine/PvdQ inhibitor project, dose response (AID 624020); settings: P. aeruginosa growth + EDDHA, pyoverdine absorbance 405 nm; at 50 µM (top of the series)
Summary of the method: (§1)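 Test system: Pseudomonas aeruginosa strain ATCC 15692, whole bacteria / Buffer or medium: succinate M9 medium, pH 7.0, with 2 µM iron chelator EDDHA / Reagent: EDDHA, 2 µM final / Doses: threefold compound dilution series from 10 mM stock / Times: Bacteria-compound culture for 24–30 h at 37 °C, humidified / Technique: pyoverdine absorbance, 405 nm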

Row | SMILES | activity change, negative = inhibition
1 | N#CC(c1ccc(C(F)(F)F)cc1)c1cccc(Cl)n1 (centres undefined) | 17.5% (inactive)
2 | N#Cc1cccc(C(C#N)c2ccc(Cl)cc2Cl)n1 (centres undefined) | -0.74% (inactive)
3 | Cc1ccc(C(C#N)c2ccc(Cl)cc2)nc1C#N (centres undefined) | 5.29% (inactive)
4 | N#CC(c1ccc(C(F)(F)F)c(Cl)n1)c1ccc(Cl)cc1F (centres undefined) | 2.37% (inactive)
5 | Cc1ccc(C(C#N)c2ccc(Cl)cc2)nc1 (centres undefined) | 7.58% (inactive)
6 | N#CC(c1cccc(Cl)n1)c1ccc(Cl)cc1Cl (centres undefined) | 0.286% (inactive)
7 | N#Cc1cccc(C(C#N)c2ccc(Cl)cc2)n1 (centres undefined) | 3.83% (inactive)
8 | N#CC(c1cccc(C(F)(F)F)n1)c1ccccc1OC(F)(F)F (centres undefined) | 7.17% (inactive)
9 | CCCCC(C#N)c1ccc(C(F)(F)F)cc1 (centres undefined) | 16.2% (inactive)
10 | N#Cc1ccc(C(C#N)c2ccc(Cl)cc2)nc1 (centres undefined) | 5.84% (inactive)
11 | N#Cc1ccc(C(C#N)c2ccc(Cl)cc2Cl)nc1 (centres undefined) | 4.54% (inactive)
12 | COc1cccc(C(C#N)c2ccc(F)cc2)n1 (centres undefined) | 9.45% (inactive)
13 | Cc1ccc(C(C#N)c2ccc(F)cc2)nc1C#N (centres undefined) | 4.87% (inactive)
14 | N#CC(CC1CC1)c1ccc(Cl)cc1 (centres undefined) | 3.25% (inactive)
15 | N#CC(c1ccc(C(F)(F)F)cc1)c1ccc(C(F)(F)F)c(Cl)n1 (centres undefined) | 20.8% (inactive)
16 | N#CC(c1ccc(C(F)(F)F)c(Cl)n1)c1ccccc1OC(F)(F)F (centres undefined) | -1.95% (inactive)
17 | CC(C)CC(C#N)c1ccc(Cl)cc1 (centres undefined) | 3.56% (inactive)
18 | CCCCC(C#N)c1ccc(Cl)cc1 (centres undefined) | -10.7% (inactive)

Row | SMILES | activity change, negative = inhibition
19 | CC(C#N)(c1ccc(Cl)cc1)c1ccc(C(F)(F)F)cn1 (centres undefined) | 9.6% (inactive)
20 | N#CC(c1cccc(C(F)(F)F)n1)c1ccc(Cl)cc1F (centres undefined) | -4.42% (inactive)
21 | N#CC(c1ccc(Cl)cc1Cl)c1ncccc1Cl (centres undefined) | 13% (inactive)
22 | CCCCC(C#N)c1ccc(Cl)cc1F (centres undefined) | 15.6% (inactive)
23 | N#CC(c1ccc(Cl)cc1)c1ccc(Cl)cn1 (centres undefined) | -3.9% (inactive)
24 | N#CC(c1ccc(Cl)cc1)c1ccc(C(F)(F)F)c(Cl)n1 (centres undefined) | -1.44% (inactive)
25 | CCCCC(C#N)c1ccc(Cl)cc1Cl (centres undefined) | 14.9% (inactive)
26 | Cc1ccc(C(C#N)c2ccccc2OC(F)(F)F)nc1C#N (centres undefined) | 9.74% (inactive)
27 | N#Cc1cccc(C(C#N)c2ccccc2OC(F)(F)F)n1 (centres undefined) | 4.22% (inactive)
28 | N#CC(c1cccc(Cl)n1)c1ccccc1OC(F)(F)F (centres undefined) | -0.322% (inactive)
29 | Cc1cccc(C(C#N)c2ccc(Cl)cc2)n1 (centres undefined) | 14% (inactive)
30 | N#CC(c1ccc(C(F)(F)F)cc1)c1cccc(C(F)(F)F)n1 (centres undefined) | 20.5% (inactive)
31 | CCCCC(C#N)c1ccccc1OC(F)(F)F (centres undefined) | -1.21% (inactive)
32 | N#Cc1cccc(C(C#N)c2ccc(Cl)cc2F)n1 (centres undefined) | 7.99% (inactive)
33 | CCCCC(C#N)c1ccc(F)cc1 (centres undefined) | 8.04% (inactive)
34 | CCCC(C#N)c1ccc(Cl)cc1 (centres undefined) | -9% (inactive)
35 | N#CC(c1ccc(Cl)cc1)c1ccc(C(F)(F)F)cn1 (centres undefined) | 8.01% (inactive)

system: P. aeruginosa growth + EDDHA, pyoverdine absorbance 405 nm; test: as above; settings: not given
Summary of the method: as §1

Row | SMILES | AC35
36 | N#CC(c1ccc(C(F)(F)F)c(Cl)n1)c1ccc(Cl)cc1Cl (centres undefined) | > 50 µM (inactive)
37 | N#CC(c1ccc(Cl)cc1)c1cccc(C(F)(F)F)n1 (centres undefined) | 16.8 µM
38 | N#CC(c1ccc(F)cc1)c1cccc(C(F)(F)F)n1 (centres undefined) | 44.8 µM
39 | N#CC(c1ccc(Cl)cc1)c1cccc(Cl)n1 (centres undefined) | 33.5 µM
